Measured values published in ChEMBL document CHEMBL3734701, “Synthesis and antibacterial activity of 4″-O-(trans-β-arylacrylamido)carbamoyl azithromycin analogs” (2015).
Converted amounts (≈) assume the structure as drawn.

Legend:
Format in all cases: functional
Staphylococcus aureus [1] = assay: Antibacterial activity against methicillin-susceptible Staphylococcus aureus ATCC 29213 by broth microdilution method
Outline: (§1)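 MICs measured in vitro by broth microdilution following NCCL recommendations, against a Gram-positive panel of sensitive and resistant strains. Azithromycin and clarithromycin were tested alongside as references.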

Staphylococcus aureus [2] = assay: Antibacterial activity against clinically isolated penicillin-resistant Staphylococcus aureus by broth microdilution method
Outline: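 Clinical penicillin-resistant S. aureus isolate, not further characterized, tested in a Gram-positive panel. MIC was measured by broth microdilution following NCCL recommendations, with azithromycin and clarithromycin as references.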

Streptococcus pyogenes [3] = assay: Antibacterial activity against clinically isolated erythromycin-susceptible Streptococcus pyogenes S2 by broth microdilution method
Outline: (§2)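 Broth microdilution MIC following the NCCL-recommended method. Panel of sensitive and resistant Gram-positive strains: S. pyogenes S2 (erythromycin-susceptible clinical isolate), S. aureus ATCC25923 and S. pneumoniae ATCC49619 (erythromycin-susceptible). Azithromycin and clarithromycin were run alongside as references.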

Staphylococcus aureus [4] = assay: Antibacterial activity against erythromycin-susceptible Staphylococcus aureus ATCC 25923 by broth microdilution method; outline: as §2
Streptococcus pneumoniae [5] = assay: Antibacterial activity against erythromycin-resistant Streptococcus pneumoniae B1 expressing ermB gene by broth microdilution method; outline: as §1
Streptococcus pneumoniae [6] = assay: Antibacterial activity against erythromycin-susceptible Streptococcus pneumoniae ATCC 49619 by broth microdilution method; outline: as §2
Streptococcus pyogenes [7] = assay: Antibacterial activity against clinically isolated erythromycin-resistant Streptococcus pyogenes R2 by broth microdilution method; outline: as §1
Streptococcus pneumoniae [8] = assay: Antibacterial activity against erythromycin-resistant Streptococcus pneumoniae AB11 expressing ermB and mefA genes by broth microdilution method; outline: as §1
Streptococcus pneumoniae [9] = assay: Antibacterial activity against erythromycin-resistant Streptococcus pneumoniae A22072 expressing mefA gene by broth microdilution method; outline: as §1

SMILES	MIC (Staphylococcus aureus [1]) [µg/mL]	MIC (Staphylococcus aureus [2]) [µg/mL]	MIC (Streptococcus pyogenes [3]) [µg/mL]	MIC (Staphylococcus aureus [4]) [µg/mL]	MIC (Streptococcus pneumoniae [5]) [µg/mL]	MIC (Streptococcus pneumoniae [6]) [µg/mL]	MIC (Streptococcus pyogenes [7]) [µg/mL]	MIC (Streptococcus pneumoniae [8]) [µg/mL]	MIC (Streptococcus pneumoniae [9]) [µg/mL]
CC[C@H]1OC(=O)[C@@H](C)[C@H](O[C@H]2C[C@@](C)(OC)[C@@H](OC(=O)NNC(=O)/C=C/c3ccccc3F)[C@H](C)O2)[C@@H](C)[C@H](O[C@H]2O[C@@H](C)C[C@@H](N(C)C)[C@@H]2O)[C@@](C)(O)C[C@H](C)CN(C)[C@@H](C)[C@@H]2OC(=O)O[C@@]12C	8 (≈ 8.15 µM)	16 (≈ 16.3 µM)	0.25 (≈ 0.255 µM)	4 (≈ 4.08 µM)	16 (≈ 16.3 µM)	8 (≈ 8.15 µM)	64 (≈ 65.2 µM)	32 (≈ 32.6 µM)	2 (≈ 2.04 µM)
CC[C@H]1OC(=O)[C@@H](C)[C@H](O[C@H]2C[C@@](C)(OC)[C@@H](OC(=O)NNC(=O)/C=C/c3ccc(Cl)cc3)[C@H](C)O2)[C@@H](C)[C@H](O[C@H]2O[C@@H](C)C[C@@H](N(C)C)[C@@H]2O)[C@@](C)(O)C[C@H](C)CN(C)[C@@H](C)[C@@H]2OC(=O)O[C@@]12C	8 (≈ 8.02 µM)	8 (≈ 8.02 µM)	1 (≈ 1 µM)	8 (≈ 8.02 µM)	8 (≈ 8.02 µM)	4 (≈ 4.01 µM)	32 (≈ 32.1 µM)	8 (≈ 8.02 µM)	0.5 (≈ 0.501 µM)
CC[C@H]1OC(=O)[C@@H](C)[C@H](O[C@H]2C[C@@](C)(OC)[C@@H](OC(=O)NNC(=O)/C=C/c3ccc(Br)cc3)[C@H](C)O2)[C@@H](C)[C@H](O[C@H]2O[C@@H](C)C[C@@H](N(C)C)[C@@H]2O)[C@@](C)(O)C[C@H](C)CN(C)[C@@H](C)[C@@H]2OC(=O)O[C@@]12C	4 (≈ 3.84 µM)	8 (≈ 7.68 µM)	1 (≈ 0.96 µM)	4 (≈ 3.84 µM)	8 (≈ 7.68 µM)	4 (≈ 3.84 µM)	16 (≈ 15.4 µM)	4 (≈ 3.84 µM)	0.25 (≈ 0.24 µM)
CC[C@H]1OC(=O)[C@@H](C)[C@H](O[C@H]2C[C@@](C)(OC)[C@@H](OC(=O)NNC(=O)/C=C/c3ccc(OC)c(OC)c3)[C@H](C)O2)[C@@H](C)[C@H](O[C@H]2O[C@@H](C)C[C@@H](N(C)C)[C@@H]2O)[C@@](C)(O)C[C@H](C)CN(C)[C@@H](C)[C@@H]2OC(=O)O[C@@]12C	16 (≈ 15.6 µM)	8 (≈ 7.82 µM)	0.5 (≈ 0.489 µM)	8 (≈ 7.82 µM)	32 (≈ 31.3 µM)	2 (≈ 1.95 µM)	64 (≈ 62.5 µM)	8 (≈ 7.82 µM)	0.5 (≈ 0.489 µM)
CC[C@@H]1OC(=O)[C@H](C)[C@@H](O[C@H]2C[C@@](C)(OC)[C@@H](OC(=O)NNC(=O)/C=C/c3ccco3)[C@H](C)O2)[C@@H](C)[C@@H](O[C@@H]2O[C@H](C)C[C@H](N(C)C)[C@H]2O)[C@](C)(O)C[C@@H](C)CN(C)[C@H](C)[C@@H](OC(=O)NCc2ccccc2)[C@]1(C)O	4 (≈ 3.77 µM)	1 (≈ 0.943 µM)	0.25 (≈ 0.236 µM)	1 (≈ 0.943 µM)	4 (≈ 3.77 µM)	0.12 (≈ 0.113 µM)	64 (≈ 60.4 µM)	8 (≈ 7.55 µM)	0.12 (≈ 0.113 µM)
CC[C@@H]1OC(=O)[C@H](C)[C@@H](O[C@H]2C[C@@](C)(OC)[C@@H](OC(=O)NNC(=O)/C=C/c3cccs3)[C@H](C)O2)[C@@H](C)[C@@H](O[C@@H]2O[C@H](C)C[C@H](N(C)C)[C@H]2O)[C@](C)(O)C[C@@H](C)CN(C)[C@H](C)[C@@H](OC(=O)NCc2ccccc2)[C@]1(C)O	4 (≈ 3.72 µM)	2 (≈ 1.86 µM)	0.25 (≈ 0.232 µM)	1 (≈ 0.929 µM)	2 (≈ 1.86 µM)	0.5 (≈ 0.465 µM)	32 (≈ 29.7 µM)	4 (≈ 3.72 µM)	0.06 (≈ 0.0557 µM)
CC[C@H]1OC(=O)[C@@H](C)[C@H](O[C@H]2C[C@@](C)(OC)[C@@H](OC(=O)NNC(=O)/C=C/c3ccccc3OC)[C@H](C)O2)[C@@H](C)[C@H](O[C@H]2O[C@@H](C)C[C@@H](N(C)C)[C@@H]2O)[C@@](C)(O)C[C@H](C)CN(C)[C@@H](C)[C@@H]2OC(=O)O[C@@]12C	4 (≈ 4.03 µM)	8 (≈ 8.05 µM)	8 (≈ 8.05 µM)	2 (≈ 2.01 µM)	4 (≈ 4.03 µM)	4 (≈ 4.03 µM)	64 (≈ 64.4 µM)	2 (≈ 2.01 µM)	0.25 (≈ 0.252 µM)
CC[C@H]1OC(=O)[C@@H](C)[C@H](O[C@H]2C[C@@](C)(OC)[C@@H](OC(=O)NNC(=O)/C=C/c3ccc(F)cc3)[C@H](C)O2)[C@@H](C)[C@H](O[C@H]2O[C@@H](C)C[C@@H](N(C)C)[C@@H]2O)[C@@](C)(O)C[C@H](C)CN(C)[C@@H](C)[C@@H]2OC(=O)O[C@@]12C	8 (≈ 8.15 µM)	16 (≈ 16.3 µM)	0.5 (≈ 0.51 µM)	2 (≈ 2.04 µM)	64 (≈ 65.2 µM)	16 (≈ 16.3 µM)	64 (≈ 65.2 µM)	16 (≈ 16.3 µM)	2 (≈ 2.04 µM)
CC[C@H]1OC(=O)[C@@H](C)[C@H](O[C@H]2C[C@@](C)(OC)[C@@H](OC(=O)NNC(=O)/C=C/c3cc(OC)c(OC)c(OC)c3)[C@H](C)O2)[C@@H](C)[C@H](O[C@H]2O[C@@H](C)C[C@@H](N(C)C)[C@@H]2O)[C@@](C)(O)C[C@H](C)CN(C)[C@@H](C)[C@@H]2OC(=O)O[C@@]12C	16 (≈ 15.2 µM)	16 (≈ 15.2 µM)	0.5 (≈ 0.475 µM)	8 (≈ 7.6 µM)	32 (≈ 30.4 µM)	4 (≈ 3.8 µM)	64 (≈ 60.8 µM)	16 (≈ 15.2 µM)	0.5 (≈ 0.475 µM)
CC[C@H]1OC(=O)[C@@H](C)[C@H](O[C@H]2C[C@@](C)(OC)[C@@H](OC(=O)NNC(=O)/C=C/c3ccc(C#N)cc3)[C@H](C)O2)[C@@H](C)[C@H](O[C@H]2O[C@@H](C)C[C@@H](N(C)C)[C@@H]2O)[C@@](C)(O)C[C@H](C)CN(C)[C@@H](C)[C@@H]2OC(=O)O[C@@]12C	8 (≈ 8.1 µM)	8 (≈ 8.1 µM)	0.5 (≈ 0.506 µM)	4 (≈ 4.05 µM)	64 (≈ 64.8 µM)	16 (≈ 16.2 µM)	≥ 128	64 (≈ 64.8 µM)	2 (≈ 2.02 µM)
CC[C@H]1OC(=O)[C@@H](C)[C@H](O[C@H]2C[C@@](C)(OC)[C@@H](OC(=O)NNC(=O)/C=C/c3ccco3)[C@H](C)O2)[C@@H](C)[C@H](O[C@H]2O[C@@H](C)C[C@@H](N(C)C)[C@@H]2O)[C@@](C)(O)C[C@H](C)CN(C)[C@@H](C)[C@@H]2OC(=O)O[C@@]12C	8 (≈ 8.39 µM)	4 (≈ 4.2 µM)	0.25 (≈ 0.262 µM)	2 (≈ 2.1 µM)	32 (≈ 33.6 µM)	8 (≈ 8.39 µM)	≥ 128	16 (≈ 16.8 µM)	1 (≈ 1.05 µM)
CC[C@H]1OC(=O)[C@@H](C)[C@H](O[C@H]2C[C@@](C)(OC)[C@@H](OC(=O)NNC(=O)/C=C/c3ccc([N+](=O)[O-])cc3)[C@H](C)O2)[C@@H](C)[C@H](O[C@H]2O[C@@H](C)C[C@@H](N(C)C)[C@@H]2O)[C@@](C)(O)C[C@H](C)CN(C)[C@@H](C)[C@@H]2OC(=O)O[C@@]12C	8 (≈ 7.94 µM)	16 (≈ 15.9 µM)	0.25 (≈ 0.248 µM)	2 (≈ 1.98 µM)	16 (≈ 15.9 µM)	2 (≈ 1.98 µM)	≥ 128	8 (≈ 7.94 µM)	0.5 (≈ 0.496 µM)
CC[C@@H]1OC(=O)[C@H](C)[C@@H](O[C@H]2C[C@@](C)(OC)[C@@H](OC(=O)NNC(=O)/C=C/c3ccccc3)[C@H](C)O2)[C@@H](C)[C@@H](O[C@@H]2O[C@H](C)C[C@H](N(C)C)[C@H]2O)[C@](C)(O)C[C@@H](C)CN(C)[C@H](C)[C@@H](OC(=O)NCc2ccccc2)[C@]1(C)O	1 (≈ 0.934 µM)	1 (≈ 0.934 µM)	0.5 (≈ 0.467 µM)	0.5 (≈ 0.467 µM)	2 (≈ 1.87 µM)	0.5 (≈ 0.467 µM)	32 (≈ 29.9 µM)	4 (≈ 3.74 µM)	1 (≈ 0.934 µM)
CC[C@H]1OC(=O)[C@@H](C)[C@H](O[C@H]2C[C@@](C)(OC)[C@@H](OC(=O)NNC(=O)/C=C/c3ccccc3)[C@H](C)O2)[C@@H](C)[C@H](O[C@H]2O[C@@H](C)C[C@@H](N(C)C)[C@@H]2O)[C@@](C)(O)C[C@H](C)CN(C)[C@@H](C)[C@@H]2OC(=O)O[C@@]12C	8 (≈ 8.31 µM)	8 (≈ 8.31 µM)	0.25 (≈ 0.26 µM)	8 (≈ 8.31 µM)	8 (≈ 8.31 µM)	2 (≈ 2.08 µM)	64 (≈ 66.4 µM)	4 (≈ 4.15 µM)	0.25 (≈ 0.26 µM)
